Statin myotox sup: suppressors of statin myotoxicity in C2C12 myotubes, primary screen, cell-based, single point, plate reader; rescue of ATP level, % at 7.49 µM; 0.78% of 330,000 active; AID 602340, 2012; C2C12 myotubes + simvastatin, ATP luminescence, 48 h; scaled: DMSO 0, geranylgeraniol control 100;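 active = mean ATP rescue above about 67%, or every replicate alone reaching that limit, limit read from the data, passing the limit was not always enough; inconclusive = no clear call, values can overlap the other calls; inactive = mean under the limit and some replicate under it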;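 also: myotubes were challenged with 10 µM simvastatin during compound exposure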
E-sel inducer: E-selectin induction in HUVECs, primary screen, imaging, HUVEC, immunofluorescence imaging, single point. P16581. normalized: neutral wells 0, TNF-alpha wells 100. activation, % at 7.58 µM. 0.37% of 260,000 active. AID 686992, 2013;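 active = mean E-selectin-positive cell signal at least 10% of the positive control, reached in at least 60% of replicates, without over 20% cell loss; inconclusive = no rule given, readout overlaps actives, possibly toxicity-flagged; inactive = the rest, including those meeting only one limit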
Target sequence (P16581 whole entry, looked up): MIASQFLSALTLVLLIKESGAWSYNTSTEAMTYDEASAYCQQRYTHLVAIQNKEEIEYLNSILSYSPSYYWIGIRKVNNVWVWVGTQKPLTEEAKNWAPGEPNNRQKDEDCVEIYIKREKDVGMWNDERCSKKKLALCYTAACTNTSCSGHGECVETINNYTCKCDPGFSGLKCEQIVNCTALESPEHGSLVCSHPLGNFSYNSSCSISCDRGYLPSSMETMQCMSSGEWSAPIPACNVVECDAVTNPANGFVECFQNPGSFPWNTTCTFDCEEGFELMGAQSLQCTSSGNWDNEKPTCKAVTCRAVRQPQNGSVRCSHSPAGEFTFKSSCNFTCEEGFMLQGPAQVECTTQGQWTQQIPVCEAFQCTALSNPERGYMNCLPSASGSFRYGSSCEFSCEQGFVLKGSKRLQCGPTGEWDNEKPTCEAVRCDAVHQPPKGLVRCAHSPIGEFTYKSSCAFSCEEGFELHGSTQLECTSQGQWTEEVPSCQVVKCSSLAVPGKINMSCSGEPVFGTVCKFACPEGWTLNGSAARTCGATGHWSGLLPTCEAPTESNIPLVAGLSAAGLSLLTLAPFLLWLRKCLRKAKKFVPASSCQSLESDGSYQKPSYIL
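Assay system: HUVEC primary endothelial cells. Input: 3,000 HUVEC seeded per well. Doses: one compound dose added by pin transfer. Read-out basis: % PE-positive cells. Benchmarks: TNF-alpha high, DMSO low. Detection: immunofluorescence imaging. Buffer or medium: EGM-2, gelatin.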
DENV2 CPE: inhibitors of DENV2 cytopathic effect, primary screen, cell-based, plate reader, single concentration; CPE inhibition, % at 9.99 µM; DENV2-infected cells, cytopathic effect rescue; 1.7% of 350,000 active; in the data active = CPE inhibition above about 20%, passing the limit was not always enough; inconclusive = no clear call, values can overlap the other calls; tested in BHK-21 cells;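 also: 0% = median of neutral control wells and 100% = median of positive control wells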
* = called active by the depositor; u = inconclusive; x = no result given. Only some compounds are listed: those with a hit (about 2.2% of all), similar ones and a draw of the others.

SMILES	Statin myotox sup	E-sel inducer	DENV2 CPE
Cc1cc(C)c(OCCCNCc2ccccc2)c(Br)c1	1	x	-2
C[C@H](O)C#Cc1cnc2c(c1)C(=O)N([C@H](C)CO)C[C@@H](C)[C@H](CN(C)C(=O)Nc1ccc(F)cc1)O2	2	0	-1
COc1ccc(CCn2c(=O)c3cccnc3n(Cc3cccc([N+](=O)[O-])c3)c2=O)cc1OC	x	27*	2
C[C@@H]1CN([C@H](C)CO)C(=O)Cc2cc(NC(=O)Nc3ccc(F)cc3)ccc2O[C@H]1CN(C)S(=O)(=O)c1ccc(Cl)cc1	22	u	21*
C[C@@H]1CN([C@@H](C)CO)C(=O)Cc2cc(NC(=O)C3CC3)ccc2O[C@H]1CN(C)Cc1ccc(Oc2ccccc2)cc1	74*	-3	0
COc1ccc(C#Cc2cnc3c(c2)C(=O)N([C@@H](C)CO)C[C@@H](C)[C@@H](CN(C)CC2CC2)O3)cc1	7	0	x
O=C(COc1ccc(Cl)cc1Cl)Nc1ccc(Cl)cn1	13	x	5
COc1ccc(S(=O)(=O)N2CCC3(CC2)CN(C(=O)CN(C)C)[C@@H](CO)c2c3c3ccc(OC)cc3n2C)cc1	x	1	10
COc1ccc2c3c(n(C)c2c1)[C@H](CO)N(C(=O)C1CC1)CC31CCN(C(=O)CN(C)C)CC1	x	0	11
C[C@@H]1CN([C@@H](C)CO)C(=O)Cc2cc(NS(=O)(=O)c3ccc(Cl)cc3)ccc2O[C@@H]1CN(C)S(=O)(=O)c1ccc(Cl)cc1	-37	1	47*
C[C@H](O)C#Cc1cnc2c(c1)C(=O)N([C@H](C)CO)C[C@H](C)[C@H](CN(C)Cc1ccccn1)O2	-1	0	-7
CNC(=O)C[C@H]1CC[C@@H]2[C@H](COc3ccc(NC(=O)c4ccc(F)c(F)c4)cc3C(=O)N2C)O1	2	0	95*
COc1ccc(S(=O)(=O)Nc2ccc3c(c2)CC(=O)N([C@@H](C)CO)C[C@H](C)[C@@H](CN(C)C(=O)NC2CCCCC2)O3)cc1	-24	79*	-3
Cc1ccc(S(=O)(=O)Nc2ccc3c(c2)CC(=O)N([C@@H](C)CO)C[C@H](C)[C@H](CN(C)Cc2ccncc2)O3)cc1	10	2	5
O=C(C1CC1)N1C[C@@H]2[C@H](c3ccccc31)[C@@H](CO)N2C(=O)c1cccc(F)c1	-4	0	u
C[C@H]1CN([C@@H](C)CO)C(=O)c2cc(C3=CCCCC3)cnc2O[C@@H]1CN(C)C(=O)Nc1cccc(F)c1	14	0	-4
CC(C)NC(=O)N(C)C[C@@H]1Oc2cc(-c3ccccc3F)ccc2S(=O)(=O)N([C@@H](C)CO)C[C@@H]1C	16	0	-2
CCCc1cn([C@H]2C[C@@H]3O[C@H](CO)CC[C@@H]3O[C@@H]2CCc2ccc(C#CCc3ccccc3)cc2)nn1	x	x	-2
CCc1ccc(OCc2nnc(SCC(=O)NC3CCCCC3)o2)cc1	-8	x	-6
O=C(C[C@@H]1C=C[C@@H](NC(=O)c2cccc(F)c2)[C@H](CO)O1)NCc1ccccc1	-7	0	1
Fc1ccccc1-c1nc(-c2ccc(-c3nn[nH]n3)cc2)no1	-18	0	20*
O=S(=O)(N[C@@H]1CC[C@H](CCn2cc(-c3cccc(F)c3)nn2)O[C@@H]1CO)c1ccccc1	16	-2	6
CC(C)NC(=O)Nc1ccc2c(c1)C(=O)N([C@H](C)CO)C[C@H](C)[C@H](CN(C)C(=O)NC1CCCCC1)OCCCC[C@H](C)O2	x	0	3
O=C(c1cccnc1)N1C[C@H]2[C@@H](c3ccccc31)[C@H](CO)N2C(=O)Nc1ccc(F)cc1	-4	1	67*
C[C@@H]1CCCCO[C@H](CN(C)C(=O)c2ccccc2)[C@H](C)CN([C@@H](C)CO)C(=O)c2cc(NS(=O)(=O)c3cn(C)cn3)ccc2O1	x	0	0
CC(C)CC#Cc1ccc([C@H]2[C@@H](CO)N3CCCCN(C(=O)c4ccc5c(c4)OCO5)C[C@@H]23)cc1	x	0	24*
O=C(CN1C(=O)C(=O)N(Cc2ccccc2)C1=O)Nc1cc(Cl)cc(Cl)c1	7	1	x
CO[C@@H]1CN(C)C(=O)c2cc(NS(=O)(=O)c3ccccc3F)ccc2OC[C@@H](C)NC[C@@H]1C	0	0	-1
C[C@H](CO)N1C[C@H](C)[C@@H](CN(C)Cc2ccc(C(F)(F)F)cc2)Oc2ccc(NC(=O)CCCCCC(=O)Nc3ccccc3N)cc2CC1=O	106*	0	13

Assay outcomes from PubChem BioAssay.
